# From ChEMBL document CHEMBL1129062, “6- and 7-substituted 2-[2'-(dimethylamino)ethyl]-1,2-dihydro-3H-dibenz[de,h] isoquinoline-1,3-diones: synthesis, nucleophilic displacements, antitumor activity, and quantitative structure-activity relationships” (J Med Chem, 1996)
# Active and inactive are the calls of the source. No cut-off for these calls is given here.
# Experiments:
# UACC-375 = assay: Inhibitory activity against […] cell line; format: functional, cell-based; conditions: Homo sapiens
# L1210 [1] = assay: Inhibitory activity against sensitive L1210 cell lines; format: functional, cell-based; conditions: Mus musculus
# L1210 [2] = assay: Inhibitory activity against resistant murine leukemia L1210 cell lines.; format: functional, cell-based; conditions: Mus musculus
# OVCAR-3 = assay: Inhibitory activity against OVCAR-3 cell line; format: functional, cell-based; conditions: Homo sapiens
# P388 [3] = assay: Compound was tested against P388 leukemia at % increase in life span (ILS) in mice at 15 mg/kg dosage; Not active at highest dose tested (% ILS<25); format: functional, organism-based; design: dose 15 mg/kg; conditions: Mus musculus
# Rattus norvegicus [4] = organism: Rattus norvegicus; assay: Compound was tested for Cardiotoxicity by a neonatal rat heart myocyte assay.; format: functional
# Procedure, shortened: (§1)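 Neonatal rat heart myocytes exposed to drug for 1 h. Read-out is the ATP/protein ratio relative to untreated control myocytes. IC50 is the 1-h concentration that reduces this ratio to 50% of control.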
# Tumor cell line = assay: An average for IC50 values in the two solid tumor cell lines.; format: functional, cell-based
# [5] = Toxicity ratio determined by the quotient of IC50 values in the myocytes divided by the average value in the three tumor lines.; format: functional
# Procedure, shortened: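 Ratio is the myocyte cardiotoxicity IC50 (1-h exposure, ATP/protein ratio versus untreated myocytes) divided by the mean IC50 in sensitive L1210 and the two human tumor lines, measured with continuous exposure.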
# [6] = test system: neonatal heart myocytes (Rattus norvegicus); assay: Cardio toxicity was measured.
# A549 [7] = assay: Compound was tested against A549 lung cancer cell line in the sulforhodamine B assay.; format: functional, cell-based; conditions: Homo sapiens
# Procedure, shortened: (§2)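 Sulforhodamine B assay. Cells plated at 50 000/well; drug added on day 2 at 10^1–10^-5 μg/mL in half-log steps from DMSO stock diluted in PBS, final DMSO ≤0.1%. After 8-day exposure at 37 °C, cells fixed with TCA at 4 °C for 1 h and stained 30 min with 0.4% SRB. Dye solubilized in 10 mM Tris and OD read at 564 nm. Six wells per concentration; IC50 averaged.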
# B16 [8] = assay: Compound was tested against sc B16 melanoma cell line in mice at 15 mg/kg dosage.; format: functional; conditions: Mus musculus, route subcutaneous, read-out: TGI
# L1210 [9] = assay: Compound was tested against L1210 leukemia cell line in mice at 15 mg/kg dosage.; format: functional; conditions: Mus musculus
# Procedure, shortened: (§3)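 Male DBA/2J mice, 10 per group, inoculated ip on day 0 with 10^6 freshly harvested leukemia cells. Compound given ip in equal doses on days 1, 5 and 9; controls received saline ip on the same days. Highest dose set 10% below the acute LD10. %ILS = 100 × (treated − control)/control, using median life span per group; value reported at highest nontoxic dose.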
# MCF7 [10] = assay: Tested against […] breast carcinoma (doxorubicin resistant) cell line in the sulforhodamine B assay.; format: functional, cell-based; conditions: Homo sapiens; procedure, shortened: as §2
# MCF7 [11] = assay: Tested against […] breast carcinoma (mitoxantrone resistant)cell line in the sulforhodamine B assay.; format: functional, cell-based; conditions: Homo sapiens; procedure, shortened: as §2
# P388 [12] = assay: Compound was tested against P388 leukemia cell line in mice at 15 mg/kg dosage.; format: functional; conditions: Mus musculus; procedure, shortened: as §3
# Rattus norvegicus [13] = organism: Rattus norvegicus; assay: Cardiotoxicity by a neonatal rat heart myocyte assay; format: toxicity; procedure, shortened: as §1
# WiDr [14] = assay: Compound was tested against WiDr colon carcinoma (resistant)cell line in the sulforhodamine B assay.; format: functional, cell-based; conditions: Homo sapiens; procedure, shortened: as §2
# WiDr [15] = assay: Compound was tested against WiDr colon (sensitive) cell line in the sulforhodamine B assay.; format: functional, cell-based; conditions: Homo sapiens; procedure, shortened: as §2
# [16] = An average for IC50 values in the two solid tumor cell lines and sensitive L1210 leukemia cell line.; format: functional, cell-based
# MCF7 [17] = assay: Tested against […] breast carcinoma (sensitive) cell line in the sulforhodamine B assay.; format: functional, cell-based; conditions: Homo sapiens; procedure, shortened: as §2
# A549 [18] = assay: Tested against A549 lung carcinoma in the sulforhodamine B assay.; format: functional, cell-based; conditions: Homo sapiens; procedure, shortened: as §2
# B16 [19] = assay: Compound was tested against sc B16 melanoma at % tumor growth inhibition(TGI) in mice at 6 mg/kg dosage; no palpable tumor; format: functional; conditions: Mus musculus, route subcutaneous, read-out: TGI
# L1210 [20] = assay: Compound was tested against L1210 leukemia at % increase in life span (ILS) in mice at 8 mg/kg dosage.; format: functional; conditions: Mus musculus; procedure, shortened: as §3
# P388 [21] = assay: Compound was tested against P388 leukemia at % increase in life span (ILS) in mice at 5 mg/kg dosage.; format: functional; conditions: Mus musculus; procedure, shortened: as §3
# WiDr [22] = assay: Tested against WiDr colon carcinoma (resistant) in the sulforhodamine B assay.; format: functional, cell-based; conditions: Homo sapiens; procedure, shortened: as §2
# WiDr [23] = assay: Tested against WiDr colon (sensitive) in the sulforhodamine B assay.; format: functional, cell-based; conditions: Homo sapiens; procedure, shortened: as §2
# A549 [24] = assay: Compound tested against A549 lung carcinoma in the sulforhodamine B assay.; format: functional, cell-based; conditions: Homo sapiens; procedure, shortened: as §2
# L1210 [25] = assay: Compound was tested against L1210 leukemia at % increase in life span (ILS) in mice at 8 mg/kg dosage; Not active; format: functional, organism-based; design: dose 8 mg/kg; conditions: Mus musculus
# WiDr [26] = assay: Compound tested against WiDr colon carcinoma (resistant) in the sulforhodamine B assay.; format: functional, cell-based; conditions: Homo sapiens; procedure, shortened: as §2
# WiDr [27] = assay: Compound tested against WiDr colon (sensitive) in the sulforhodamine B assay.; format: functional, cell-based; conditions: Homo sapiens; procedure, shortened: as §2
# B16 [28] = assay: Compound was tested against sc B16 melanoma at % tumor growth inhibition(TGI) in mice at 3.2 mg/kg dosage.; format: functional; conditions: Mus musculus, route subcutaneous, read-out: TGI
# L1210 [29] = assay: Compound was tested against L1210 leukemia at % increase in life span (ILS) in mice at 1.6 mg/kg dosage.; format: functional; conditions: Mus musculus; procedure, shortened: as §3
# P388 [30] = assay: Compound was tested against P388 leukemia at % increase in life span (ILS) in mice at 1.6 mg/kg dosage.; format: functional; conditions: Mus musculus; procedure, shortened: as §3
# A549 [31] = assay: Compound was tested against A549 lung carcinoma cell line in the sulforhodamine B assay.; format: functional, cell-based; conditions: Homo sapiens; procedure, shortened: as §2
# WiDr [32] = assay: Compound tested against WiDr colon carcinoma (resistant)cell line in the sulforhodamine B assay.; format: functional, cell-based; conditions: Homo sapiens; procedure, shortened: as §2
# B16 [33] = assay: Compound were tested against sc B16 melanoma at % tumor growth inhibition(TGI) in mice at 3 mg/kg dosage.; format: functional; conditions: Mus musculus, route subcutaneous, read-out: TGI
# P388 [34] = assay: Compound was tested against P388 leukemia at % increase in life span (ILS) in mice at 3 mg/kg dosage.; format: functional; conditions: Mus musculus; procedure, shortened: as §3
# P388 [35] = assay: Compound was tested against P388 leukemia at % increase in life span (ILS) in mice at 15 mg/kg dosage.; format: functional; conditions: Mus musculus; procedure, shortened: as §3
compound,measurement,setting,value
Cc1ccc2c3c(c4ccccc4cc13)C(=O)N(CCN(C)C)C2=O,IC50,UACC-375,141 nM
same,IC50,L1210 [1],6.8 nM
same,IC50,L1210 [2],27 nM
same,IC50,OVCAR-3,217 nM
same,ILS,P388 [3],inactive
same,IC50,Rattus norvegicus [4],989 nM
same,IC50,Tumor cell line,179 nM
same,Toxicity ratio,[5],8.1
same,IC50,[6],989 nM
CN(C)CCN1C(=O)c2cccc3cc4ccccc4c(c23)C1=O [AZONAFIDE],IC50,A549 [7],10 nM
same,inhibition in vivo at 15 mg/kg,B16 [8],74%
same,IC50,L1210 [1],7 nM
same,ILS at 15 mg/kg,L1210 [9],72%
same,IC50,MCF7 [10],70 nM
same,IC50,MCF7 [11],20 nM
same,ILS at 15 mg/kg,P388 [12],79%
same,IC50,Rattus norvegicus [13],1980 nM
same,IC50,Tumor cell line,64 nM
same,IC50,WiDr [14],94 nM
same,IC50,WiDr [15],13 nM
same,Toxicity ratio,[5],44
same,IC50,[16],45 nM
same,IC50,MCF7 [17],18 nM
CCOc1ccc2c3c(c4ccccc4cc13)C(=O)N(CCN(C)C)C2=O,IC50,A549 [18],2.9 nM
same,IC50,UACC-375,19 nM
same,inhibition in vivo at 6 mg/kg,B16 [19],> 100%
same,IC50,L1210 [1],8 nM
same,IC50,L1210 [2],6.7 nM
same,ILS at 8 mg/kg,L1210 [20],100%
same,IC50,MCF7 [10],18 nM
same,IC50,MCF7 [11],14 nM
same,IC50,OVCAR-3,0.8 nM
same,ILS at 5 mg/kg,P388 [21],55%
same,IC50,Rattus norvegicus [13],1780 nM
same,IC50,Tumor cell line,10 nM
same,IC50,WiDr [22],63 nM
same,IC50,WiDr [23],17 nM
same,Toxicity ratio,[5],192
same,IC50,[16],9.3 nM
same,IC50,MCF7 [17],11 nM
CN(C)CCOc1ccc2c3c(c4ccccc4cc13)C(=O)N(CCN(C)C)C2=O,IC50,A549 [24],0.58 nM
same,IC50,UACC-375,31 nM
same,IC50,L1210 [1],0.2 nM
same,IC50,L1210 [2],1.3 nM
same,ILS,L1210 [25],inactive
same,IC50,MCF7 [10],8.9 nM
same,IC50,MCF7 [11],3.9 nM
same,IC50,OVCAR-3,31 nM
same,IC50,Rattus norvegicus [13],5440 nM
same,IC50,Tumor cell line,31 nM
same,IC50,WiDr [26],10 nM
same,IC50,WiDr [27],2.4 nM
same,Toxicity ratio,[5],262
same,IC50,[16],21 nM
same,IC50,MCF7 [17],3.9 nM
O=C1c2c(O)ccc(O)c2C(=O)c2c(NCCNCCO)ccc(NCCNCCO)c21 [MITOXANTRONE],IC50,A549 [18],3.1 nM
same,inhibition in vivo at 3.2 mg/kg,B16 [28],130%
same,IC50,L1210 [1],9.7 nM
same,ILS at 1.6 mg/kg,L1210 [29],150%
same,IC50,MCF7 [10],72 nM
same,IC50,MCF7 [11],41 nM
same,ILS at 1.6 mg/kg,P388 [30],200%
same,IC50,Rattus norvegicus [13],7740 nM
same,IC50,Tumor cell line,27 nM
same,IC50,WiDr [22],488 nM
same,IC50,WiDr [23],8.1 nM
same,Toxicity ratio,[5],368
same,IC50,[16],21 nM
same,IC50,MCF7 [17],8.7 nM
CN(C)CCN1C(=O)c2ccc(I)c3cc4ccccc4c(c23)C1=O,IC50,A549 [31],10 nM
same,IC50,UACC-375,416 nM
same,IC50,L1210 [1],416 nM
same,IC50,L1210 [2],416 nM
same,IC50,MCF7 [10],30 nM
same,IC50,MCF7 [11],10 nM
same,IC50,OVCAR-3,416 nM
same,IC50,Rattus norvegicus [13],43700 nM
same,IC50,Tumor cell line,416 nM
same,IC50,WiDr [15],65 nM
same,IC50,WiDr [32],620 nM
same,Toxicity ratio,[5],105
same,IC50,[16],416 nM
same,IC50,MCF7 [17],11 nM
CN(C)CCNc1ccc2c3c(c4ccccc4cc13)C(=O)N(CCN(C)C)C2=O,IC50,A549 [18],0.43 nM
same,IC50,UACC-375,11 nM
same,inhibition in vivo at 3 mg/kg,B16 [33],66%
same,IC50,L1210 [1],0.04 nM
same,IC50,L1210 [2],0.04 nM
same,IC50,MCF7 [10],14 nM
same,IC50,MCF7 [11],1.9 nM
same,IC50,OVCAR-3,63 nM
same,ILS at 3 mg/kg,P388 [34],44%
same,IC50,Rattus norvegicus [13],4190 nM
same,IC50,Tumor cell line,37 nM
same,IC50,WiDr [22],14 nM
same,IC50,WiDr [23],1.7 nM
same,Toxicity ratio,[5],171
same,IC50,[16],25 nM
same,IC50,MCF7 [17],1 nM
CN(C)CCN1C(=O)c2cccc3cc(N)cc(c23)C1=O [AMONAFIDE],ILS at 15 mg/kg,P388 [35],88%
same,IC50,Rattus norvegicus [13],48400 nM
same,IC50,Tumor cell line,2110 nM
same,Toxicity ratio,[5],30
same,IC50,[16],1610 nM
